Source: PubChem BioAssay
Rev-erbA mod: Rev-erb alpha (human) modulation; P20393; Rev-erbα–FITC-DNA binding, fluorescence polarization, 90 min; activity, % at 10 µM; 0.79% of 370,000 active;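 active means activity above about 14%, limit read from the data; passing the limit was not always enough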
PG9 Ab binder: small molecules binding HIV-1 gp120 antibody PG9; TR-FRET gp120-PG9 antibody binding; inhibition, % at 6.7 µM; 0.43% of 360,000 active; in the data active means inhibition above about 8.5%
NR2E3 ag-1: NR2E3 (human) agonism. Q9Y5X4. GST-NR2E3/biotin-RetCOR TR-FRET, 1536-well. inhibition of corepressor binding, % at 4.78 µM. 0.12% of 320,000 active. AID 2300;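 active means percent inhibition above the cutoff of mean plus 3 SD of all tested compounds, set per screening campaign, cut at about 20% in these data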
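Test system – NR2E3–RetCOR corepressor complex · Quantity – NR2E3 fusion 1.35 nM · Buffer or medium – Tris pH 7.5 · Incubation – Compound–protein incubation for 5 h at 4 °C · Technique – TR-FRET, Eu(K)-anti-GST donor, streptavidin-D2 acceptor, ex 340, em 617/671 nm · Evaluation – percent inhibition of 671/617 nm emission ratio versus biotin and DMSO controls · Plate – 1536-well format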
NR2E3 ag-2: activates human NR2E3 receptor; CHO-S Gal4-NCOR/VP16-NR2E3 two-hybrid, luciferase; 0.35% of 360,000 active; AID 602229; inhibition of corepressor binding, % at 3.98 µM; Q9Y5X4;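 active means inhibition above the mean of all tested compounds plus 3 SD, cut at about 70% in these data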;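 further: higher means lower luciferase signal from less NR2E3 corepressor binding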
NR2E3 agonist cf: confirmation of human NR2E3 nuclear receptor agonists; shares compounds with NR2E3 ag-1; cell-free NR2E3 corepressor release, TR-FRET, 5 h; activation (reported as inhibition), % at 3.98 µM; 39% of 360 active; in the data active means activation above about 20%
PPARg-NCOR2 ag: releases PPARgamma from NCOR2 in NR2E3 counter-screen | shares compounds with NR2E3 ag-1 | TR-FRET PPARg-NCOR2 coregulator interaction, biochemical | inhibition, % at 3.98 µM | 45% of 360 active; in the data active means inhibition above about 20%
PG9 binder conf: PG9 antibody binding, confirmed; inhibition, % at 6.7 µM; TR-FRET PG9 antibody binding, biochemical; AID 651571; shares compounds with PG9 Ab binder; 90% of 1,500 active; in the data active means inhibition above about 9%
PGV04 counter: counter-screen for PG9 binders: binding control antibody PGV04; shares compounds with PG9 Ab binder; TR-FRET PGV04 antibody-gp120 binding, biochemical; inhibition, % at 6.7 µM; 95% of 1,500 active; AID 651604; in the data active means inhibition above about 9.5%
Large screens that a line does not name were inactive (follow-up assays come after a bar, where shown). Most compounds without a hit are left out; they make up all but 1.4% or so of the library.

COCCCn1c(C2CCCCC2)nc2oc3cc(OC)ccc3c(=O)c2c1=O	none
O=C(C1=C(O)C(=O)N(CCN2CCOCC2)C1c1cccc(Br)c1)c1cc2ccccc2o1 (centres undefined)	PG9 Ab binder 23, NR2E3 ag-1 35 | NR2E3 agonist cf 52 | PPARg-NCOR2 ag 57 | PG9 binder conf 34 | PGV04 counter 43
CN(CC(=O)Nc1ccccc1Br)C(=O)c1cc([N+](=O)[O-])ccc1N1CCOCC1	none
O=C1C(=O)N(Cc2cccnc2)C(c2cccc(Br)c2)/C1=C(/O)c1ccc2c(c1)OCO2 (centres undefined)	PG9 Ab binder 37, NR2E3 ag-1 47 | NR2E3 agonist cf 27 | PPARg-NCOR2 ag 31 | PG9 binder conf 39 | PGV04 counter 46
Cc1cccc(C(=O)OCc2cc(=O)oc3c(C)c(C)ccc23)c1O	none (no result: Rev-erbA mod, PG9 Ab binder)
Cc1cc(SCC(=O)NC2CCCC2)nc2ccccc12	PG9 Ab binder 16, NR2E3 ag-1 22 | NR2E3 agonist cf inactive | PPARg-NCOR2 ag inactive | PG9 binder conf 31 | PGV04 counter 44
COc1cccc(C2/C(=C(/O)c3ccc4c(c3)OCO4)C(=O)C(=O)N2CCN2CCOCC2)c1 (centres undefined)	PG9 Ab binder 21, NR2E3 ag-1 30 | NR2E3 agonist cf 29 | PPARg-NCOR2 ag 27 | PG9 binder conf 31 | PGV04 counter 37
O=C(C1=C(O)C(=O)N(CCc2ccccc2)C1c1ccncc1)c1cc2ccccc2o1 (centres undefined)	PG9 Ab binder 19, NR2E3 ag-1 34 | NR2E3 agonist cf 31 | PPARg-NCOR2 ag 31 | PG9 binder conf 30 | PGV04 counter 40
CCS(=O)(=O)Nc1ccc(Cc2ccncc2)cc1	none
CN(C)CCN1C(=O)C(O)=C(C(=O)c2cc3ccccc3o2)C1c1cccc(Br)c1 (centres undefined)	PG9 Ab binder 31, NR2E3 ag-1 36 | NR2E3 agonist cf 36 | PPARg-NCOR2 ag 34 | PG9 binder conf 38 | PGV04 counter 47
CCOc1ccc(CCNC(=O)COC(=O)c2nn(C)c(=O)c3ccccc23)cc1OCC	none
CCN(CC)CCN1C(=O)C(O)=C(C(=O)c2cc3ccccc3o2)C1c1cccnc1 (centres undefined)	PG9 Ab binder 24, NR2E3 ag-1 28 | NR2E3 agonist cf 27 | PPARg-NCOR2 ag 28 | PG9 binder conf 36 | PGV04 counter 46
O=C(O)CCC(=O)N1CCN(c2nc(-c3ccccc3Cl)c3cc(Br)ccc3n2)CC1	PG9 Ab binder 11, NR2E3 ag-1 24 | NR2E3 agonist cf inactive | PPARg-NCOR2 ag inactive | PG9 binder conf 16 | PGV04 counter 23
O=C(C1=C(O)C(=O)N(CCN2CCOCC2)C1c1ccc(F)cc1)c1cc2ccccc2o1 (centres undefined)	PG9 Ab binder 11, NR2E3 ag-1 27 | NR2E3 agonist cf 31 | PPARg-NCOR2 ag 32 | PG9 binder conf 17 | PGV04 counter 22
Cc1ccc(NC(=O)C2CCCN(S(=O)(=O)c3ccc4[nH]c(=O)ccc4c3)C2)cc1C (centres undefined)	none
C=C(C)CN1C(=O)C(C)SC1=NN=C1SCC(=O)N1C (centres undefined)	none (no result: NR2E3 ag-1)
COc1cccc(CNC(=O)c2cc3c(C)nc4ccccc4c3o2)c1	none
Cc1cc(C)c(OCC(=O)Nc2ccc3c(c2)OCO3)cc1C	PG9 Ab binder 18, NR2E3 ag-1 29 | NR2E3 agonist cf inactive | PPARg-NCOR2 ag inactive | PG9 binder conf 20 | PGV04 counter 24
CCOc1ccc(NC(=O)Cc2c(C(=O)O)n(C)c3ccccc23)cc1	none
C=CCCCCCCCCc1nc(=S)[nH][nH]1	none
